The values that follow come from ChEMBL document CHEMBL1255379, “Evaluation of Etest method for determining isavuconazole MICs against Cryptococcus gattii and Cryptococcus neoformans” (2008).

Converted amounts (≈) assume the structure as drawn. A value given as a limit tells only on which side of the number the result lay.

Test [1] deals with Cryptococcus neoformans. Nature of the test: Antimicrobial activity against Cryptococcus neoformans by broth microdilution method. It is filed as functional. A digest of the protocol: (§1)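 CLSI M27-A2 broth microdilution in RPMI 1640 with L-glutamine, no bicarbonate, MOPS-buffered to pH 7.0. Isavuconazole stock in DMSO; final concentrations 0.015 to 8 μg/ml. Inoculum 0.5 × 10³ to 2.5 × 10³ cells/ml from subcultured isolates. Incubated at 35°C. MIC read at 48 and 72 h as 50% reduction in turbidity versus drug-free control. Candida krusei ATCC 6258 and C. parapsilosis ATCC 22019 served as quality controls.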
On the technique in general: Broth dilution looks for growth in wells or tubes with falling amounts of substance.

In test [2] the test system is Cryptococcus neoformans. The test can be described thus: Antimicrobial activity against Cryptococcus neoformans by Etest method. It is filed as functional. An outline of the steps:
(§2)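 Isolates (clinical and environmental), maintained in sterile water or glycerol broth, subcultured at least twice on Sabouraud dextrose agar. Suspension adjusted to 0.5 McFarland and swabbed onto RPMI agar plates with 2% glucose; isavuconazole Etest strips applied. Incubated at 35°C, read at 48 and 72 h. MIC taken where prominent growth reduction meets the strip, raised to the next twofold level.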

The test system of test [3] is Cryptococcus gattii species complex. The test can be described thus: Antimicrobial activity against Cryptococcus gattii by Etest method. Format: functional, Cryptococcus bacillisporus. A digest of the protocol: as §2
The test system is the same in test [4]. The test can be described thus: Antimicrobial activity against Cryptococcus gattii by broth microdilution method. Format: functional, Cryptococcus bacillisporus. A digest of the protocol:
as §1

As a reminder, the MIC is the least concentration at which growth counts as inhibited. The term MIC50 denotes the lowest concentration that inhibits either 50% of growth or 50% of the strains tested, depending on the study. Usually MIC90 stands for the lowest concentration that inhibits either 90% of growth or 90% of the strains tested, depending on the study. Low values mean greater potency, high ones weaker potency.

Turning to `C[C@@H](c1nc(-c2ccc(C#N)cc2)cs1)[C@](O)(Cn1cncn1)c1cc(F)ccc1F` [ISAVUCONAZOLE], the MIC in test [1] is at most 0.015 µg/mL; in test [2], 0.002 µg/mL (≈ 0.00457 µM); in test [3], 0.003 µg/mL (≈ 0.00686 µM); in test [4] it was at most 0.015 µg/mL. Also, the MIC50 in test [1] was at most 0.015 µg/mL; in test [2], 0.023 µg/mL (≈ 0.0526 µM); in test [3], 0.032 µg/mL (≈ 0.0731 µM); in test [4], 0.03 µg/mL (≈ 0.0686 µM). Further, the MIC90 amounted to 0.06 µg/mL (≈ 0.137 µM) in test [1], 0.047 µg/mL (≈ 0.107 µM) in test [2], 0.125 µg/mL (≈ 0.286 µM) in test [3] and 0.06 µg/mL (≈ 0.137 µM) in test [4].
